Calls of active or inactive are those of the source. The calls are words filed in the database; no cut-off is given here.
How the values were obtained:
[1] = target: T1, Casein kinase I isoform delta (Homo sapiens, UniProt P48730); test: Inhibition of recombinant human N-terminal GST-tagged CK1delta (1 to 294 residues) at 40 uM using casein as substrate measured after 60 mins in presence of ATP by Kinase-Glo reagent-based luminescence assay relative to control
Target sequence in this assay (P48730 whole entry, looked up, the tested form may be a part, canonical isoform): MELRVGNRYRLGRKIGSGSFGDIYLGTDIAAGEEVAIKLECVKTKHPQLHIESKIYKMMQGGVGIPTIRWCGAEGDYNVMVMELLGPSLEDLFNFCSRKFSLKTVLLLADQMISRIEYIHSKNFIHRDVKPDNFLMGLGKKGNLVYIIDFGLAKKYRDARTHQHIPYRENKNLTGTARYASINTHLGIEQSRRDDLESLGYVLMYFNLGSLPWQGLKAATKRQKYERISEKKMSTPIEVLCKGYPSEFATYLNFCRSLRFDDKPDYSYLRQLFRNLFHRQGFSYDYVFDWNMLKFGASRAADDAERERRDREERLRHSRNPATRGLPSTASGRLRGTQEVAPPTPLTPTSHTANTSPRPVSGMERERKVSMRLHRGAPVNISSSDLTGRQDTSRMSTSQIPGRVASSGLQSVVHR

[2] = target: T1, Casein kinase I isoform delta; test: Inhibition of recombinant human N-terminal GST-tagged CK1delta (1 to 294 residues) using casein as substrate measured after 60 mins in presence of ATP by Kinase-Glo reagent-based luminescence assay
Target sequence in this assay (P48730 whole entry, the tested form may be a part, canonical isoform): as the sequence (P48730 whole entry, looked up, the tested form may be a part, canonical isoform) above

[3] = Inhibition of porcine brain CK1delta using RRKHAAIGpSAYSITA as substrate incubated for 30 mins in presence of [gamma-33P]ATP by scintillation counting method; format: tissue-based, Sus scrofa domesticus
[4] = target: T2, Casein kinase I isoform epsilon (Homo sapiens, UniProt P49674); test: Inhibition of wild-type human CK1epsilon using PLSRTLpSVASLPGL as substrate incubated for 70 mins in presence of ATP by Kinase-Glo luminescence assay
Target sequence in this assay (P49674 whole entry, canonical isoform): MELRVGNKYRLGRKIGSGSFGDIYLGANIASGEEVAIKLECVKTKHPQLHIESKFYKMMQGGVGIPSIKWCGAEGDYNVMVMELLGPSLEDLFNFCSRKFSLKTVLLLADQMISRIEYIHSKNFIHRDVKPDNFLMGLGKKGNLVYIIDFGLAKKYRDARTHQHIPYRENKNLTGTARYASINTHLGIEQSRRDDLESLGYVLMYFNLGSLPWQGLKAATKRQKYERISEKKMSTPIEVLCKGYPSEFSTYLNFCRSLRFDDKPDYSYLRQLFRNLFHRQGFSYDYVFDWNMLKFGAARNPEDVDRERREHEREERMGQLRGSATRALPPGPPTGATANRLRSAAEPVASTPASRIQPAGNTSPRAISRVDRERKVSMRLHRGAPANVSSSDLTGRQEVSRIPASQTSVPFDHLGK

[5] = target: T1, Casein kinase I isoform delta; test: Inhibition of wild-type human CK1delta using PLSRTLpSVASLPGL as substrate incubated for 40 mins in presence of ATP by Kinase-Glo luminescence assay
Target sequence in this assay (P48730 whole entry, the tested form may be a part, canonical isoform): as the sequence (P48730 whole entry, looked up, the tested form may be a part, canonical isoform) above

[6] = target: T1, Casein kinase I isoform delta; test: Inhibition of recombinant human full-length N-terminal GST-tagged CK1delta using casein as substrate measured after 10 mins in presence of ATP by Kinase-Glo reagent-based luminescence assay
Outline: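 Full-length CK1δ at 26 nM with 0.1% casein and 4 µM ATP added, in 50 mM HEPES pH 7.5, 1 mM EDTA, 1 mM EGTA, 15 mM Mg acetate. Ten inhibitor concentrations from 100 to 0.026 µM. 10 min at 30 °C, Kinase-Glo stop, luminescence read after 10 min at 30 °C. IC50 given as mean ± standard error of three independent experiments.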
Target sequence in this assay (P48730 whole entry, the tested form may be a part, canonical isoform): as the sequence (P48730 whole entry, looked up, the tested form may be a part, canonical isoform) above

[7] = target: Casein kinase I isoform gamma-1 (Homo sapiens) (UniProt Q9HCP0); test: Binding affinity to wild-type human partial length CSNK1G1 (T15 to S353 residues) expressed in bacterial expression system at 10 uM by Kinomescan method relative to control
Sequence of Casein kinase I isoform gamma-1 (Homo sapiens) (Q9HCP0 whole entry, looked up, the tested form may be a part, canonical isoform): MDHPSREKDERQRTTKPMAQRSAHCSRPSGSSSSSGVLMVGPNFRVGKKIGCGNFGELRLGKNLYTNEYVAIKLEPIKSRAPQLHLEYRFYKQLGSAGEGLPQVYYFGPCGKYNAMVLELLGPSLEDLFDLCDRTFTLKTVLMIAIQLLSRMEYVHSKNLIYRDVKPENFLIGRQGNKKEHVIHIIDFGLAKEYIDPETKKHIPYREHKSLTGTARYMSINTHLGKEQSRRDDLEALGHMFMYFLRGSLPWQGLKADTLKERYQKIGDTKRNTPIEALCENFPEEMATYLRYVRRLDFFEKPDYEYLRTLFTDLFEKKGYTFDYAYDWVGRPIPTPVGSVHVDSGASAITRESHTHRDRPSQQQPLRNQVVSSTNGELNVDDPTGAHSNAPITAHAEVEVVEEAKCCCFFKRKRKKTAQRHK
Outline: (§1)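 KINOMEscan competition binding across the CK1 isoform panel, compound at 10 µM. Reported as % binding relative to a […].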

[8] = target: Casein kinase I isoform alpha (Homo sapiens) (UniProt P48729); test: Binding affinity to wild-type human partial length CSNK1A1 (M1 to L301 residues) expressed in mammalian expression system at 10 uM by Kinomescan method relative to control; outline: as §1
Sequence of Casein kinase I isoform alpha (Homo sapiens) (P48729 2-337 limits assumed): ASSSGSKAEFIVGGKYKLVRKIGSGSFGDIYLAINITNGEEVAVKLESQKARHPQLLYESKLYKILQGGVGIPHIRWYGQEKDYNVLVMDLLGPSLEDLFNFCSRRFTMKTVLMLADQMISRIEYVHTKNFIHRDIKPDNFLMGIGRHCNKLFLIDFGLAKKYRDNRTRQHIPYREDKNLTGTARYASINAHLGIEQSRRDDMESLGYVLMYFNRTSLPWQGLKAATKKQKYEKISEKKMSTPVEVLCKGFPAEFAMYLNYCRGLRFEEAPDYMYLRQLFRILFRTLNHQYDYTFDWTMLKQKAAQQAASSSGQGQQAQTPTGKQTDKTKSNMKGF

[9] = target: Casein kinase I isoform gamma-2 (Homo sapiens) (UniProt P78368); test: Binding affinity to wild-type human full length CSNK1G2 (M1 to K415 residues) expressed in bacterial expression system at 10 uM by Kinomescan method relative to control; outline: as §1
Sequence of Casein kinase I isoform gamma-2 (Homo sapiens) (P78368 whole entry, looked up, the tested form may be a part, canonical isoform): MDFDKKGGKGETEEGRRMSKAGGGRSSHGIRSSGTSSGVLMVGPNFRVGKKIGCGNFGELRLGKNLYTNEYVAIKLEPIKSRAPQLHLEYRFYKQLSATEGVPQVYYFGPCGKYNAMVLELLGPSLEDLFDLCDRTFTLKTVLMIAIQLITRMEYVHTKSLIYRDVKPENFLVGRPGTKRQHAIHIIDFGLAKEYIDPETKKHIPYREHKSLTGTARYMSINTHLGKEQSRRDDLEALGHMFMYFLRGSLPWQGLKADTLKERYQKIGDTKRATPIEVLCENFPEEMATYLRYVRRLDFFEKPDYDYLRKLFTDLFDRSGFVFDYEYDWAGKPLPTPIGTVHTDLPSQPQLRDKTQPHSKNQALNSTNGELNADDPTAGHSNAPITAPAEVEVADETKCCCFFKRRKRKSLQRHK

PBL [10] = test: Cytotoxicity against PHA-stimulated human PBL assessed as inhibition of cell growth after 72 hrs by resazurin based assay
Outline: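 PBL isolated from buffy coats by Lymphoprep density gradient, held overnight in RPMI-1640 with 10% FBS. Non-adherent cells at 5×10^5 cells/mL with 2.5 µg/mL PHA. 72 h compound exposure; viability by resazurin fluorescence at 590 nm over 4 h.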

[11] = target: T2, Casein kinase I isoform epsilon; test: Binding affinity to wild-type human full length CSNK1E (M1 to K416 residues) expressed in bacterial expression system at 10 uM by Kinomescan method relative to control; outline: as §1
Target sequence in this assay (P49674 whole entry, looked up, canonical isoform): as the sequence (P49674 whole entry, canonical isoform) above

[12] = target: T1, Casein kinase I isoform delta; test: ATP competitive inhibition of recombinant human N-terminal GST-tagged CK1delta (1 to 294 residues) in presence of varying level of ATP by Kinase-Glo reagent-based luminescence assay
Outline: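 Truncated enzyme (16 ng) in 50 mM HEPES pH 7.5, 1 mM EDTA, 1 mM EGTA, 15 mM Mg acetate with 0.1% casein; ATP in the added mix at 4, 40 or 400 µM (Fig. 8-B gives 2, 20, 200 µM). 60 min at 30 °C, then Kinase-Glo, luminescence read after 10 min at 25 °C. Activity is compared across ATP levels.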
Target sequence in this assay (P48730 whole entry, looked up, the tested form may be a part, canonical isoform): as the sequence (P48730 whole entry, looked up, the tested form may be a part, canonical isoform) above

PBL [13] = test: Cytotoxicity against human PBL cells assessed as inhibition of cell growth after 72 hrs by resazurin based assay
Outline: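 Gradient-isolated PBL held overnight in RPMI-1640 with 10% FBS. Non-adherent resting cells (no PHA) at 5×10^5 cells/mL, exposed to compounds for 72 h. Viability read as resazurin fluorescence at 590 nm over 4 h.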

Fibroblast = test: Cytotoxicity against human fibroblast assessed as inhibition of cell growth after 72 hrs by resazurin based assay
Outline: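 Normal adult fibroblasts grown in DMEM with 10% FBS, seeded at 2×10^4 cells per well. Compounds added after 24 h at several concentrations; viability read 72 h later by resazurin fluorescence at 590 nm over 4 h.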

[14] = target: T1, Casein kinase I isoform delta; test: Binding affinity to wild-type human full length CSNK1D (M1 to K409 residues) expressed in bacterial expression system at 10 uM by Kinomescan method relative to control; outline: as §1
Target sequence in this assay (P48730 whole entry, looked up, the tested form may be a part, canonical isoform): as above

[15] = target: Casein kinase I isoform gamma-3 (Homo sapiens) (UniProt Q9Y6M4); test: Binding affinity to wild-type human full length CSNK1G3 (M1 to K447 residues) expressed in bacterial expression system at 10 uM by Kinomescan method relative to control; outline: as §1
Sequence of Casein kinase I isoform gamma-3 (Homo sapiens) (Q9Y6M4 whole entry, looked up, the tested form may be a part, canonical isoform): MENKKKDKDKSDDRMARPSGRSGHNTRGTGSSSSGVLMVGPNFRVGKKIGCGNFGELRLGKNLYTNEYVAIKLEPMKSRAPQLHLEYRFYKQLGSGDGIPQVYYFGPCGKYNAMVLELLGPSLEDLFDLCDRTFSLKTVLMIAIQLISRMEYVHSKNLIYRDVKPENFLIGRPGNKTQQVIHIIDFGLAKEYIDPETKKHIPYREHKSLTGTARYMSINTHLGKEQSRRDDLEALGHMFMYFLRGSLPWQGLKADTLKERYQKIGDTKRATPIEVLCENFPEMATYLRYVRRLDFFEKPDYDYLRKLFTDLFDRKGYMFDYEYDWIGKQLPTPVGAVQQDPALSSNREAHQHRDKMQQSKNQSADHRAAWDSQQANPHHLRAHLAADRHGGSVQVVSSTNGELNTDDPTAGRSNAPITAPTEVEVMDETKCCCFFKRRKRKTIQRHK

[16] = target: T3, Casein kinase I isoform alpha-like (Homo sapiens) (UniProt Q8N752); test: Binding affinity to wild-type human full length CSNK1A1L (M1 to N337 residues) expressed in bacterial expression system at 10 uM by Kinomescan method relative to control; outline: as §1
T3 sequence (whole entry): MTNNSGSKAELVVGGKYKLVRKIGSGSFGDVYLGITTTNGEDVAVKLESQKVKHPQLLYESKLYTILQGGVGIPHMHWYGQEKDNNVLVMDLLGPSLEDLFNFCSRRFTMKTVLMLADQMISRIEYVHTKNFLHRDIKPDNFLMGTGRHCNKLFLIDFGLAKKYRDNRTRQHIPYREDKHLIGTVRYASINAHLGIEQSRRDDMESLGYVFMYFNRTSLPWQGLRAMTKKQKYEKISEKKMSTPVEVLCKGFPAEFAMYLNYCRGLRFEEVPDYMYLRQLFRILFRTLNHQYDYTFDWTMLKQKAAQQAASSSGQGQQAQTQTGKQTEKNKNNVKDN

CCOC(=O)c1cnc(NCc2ccc(-c3ccccc3)cc2)n2nc(-c3cccc(OC)c3)nc12
inhibition [1]: 17.5%

COc1cc(OC)cc(-c2nc3cc(N(C)C)nc(N)n3n2)c1
inhibition [1]: 33.5%

CCOC(=O)c1cnc(N)n2nc(-c3cc(O)cc(O)c3)nc12
inhibition [1]: 97.8%
IC50 [2]: 480 nM

CCOC(=O)c1cnc(N)n2nc(C)nc12
inhibition [1]: 66.6%
IC50 [2]: 15200 nM

Nc1nc(NCc2ccc(F)cc2)nc2nc(-c3cc(O)cc(O)c3)nn12
inhibition [1]: 87%
IC50 [2]: 470 nM

NCCNC(=O)c1cnc(N)n2nc(-c3cccc(O)c3)nc12
inhibition [1]: 93%
IC50 [2]: 1260 nM

Nc1nc(NCc2ccccc2)nc2nc(-c3ccc(O)cc3)nn12
inhibition [1]: 70.4%
IC50 [2]: 1320 nM

COc1cc(OC)cc(-c2nc3nc(NCc4cccc(C)c4)nc(N)n3n2)c1
inhibition [1]: 13.9%

Nc1nc(NCc2ccc(Cl)cc2)nc2nc(-c3cc(O)cc(O)c3)nn12
inhibition [1]: 95.8%
IC50 [2]: 750 nM

COc1cc(OC)cc(-c2nc3nc(NCc4ccc(Cl)cc4)nc(N)n3n2)c1
inhibition [1]: 9.7%

CCC(CO)Nc1nc(NCc2ccc(-c3ccccn3)cc2)c2ncn(C(C)C)c2n1 (configuration not stated)
IC50 [3]: 400 nM

CCOC(=O)c1cnc(N)n2nc(-c3cc4ccccc4[nH]3)nc12
inhibition [1]: 22.4%

Nc1nc(NC2CCCCC2)nc2nc(-c3cc(O)cc(O)c3)nn12
inhibition [1]: 89.3%
IC50 [2]: 670 nM

Nc1nc(NCc2ccccc2)nc2nc(-c3cccc(O)c3)nn12
inhibition [1]: 84.2%
IC50 [2]: 460 nM

Nc1nc(NCc2ccccc2)cc2nc(-c3cccc(O)c3)nn12
inhibition [1]: 75.2%
IC50 [2]: 300 nM

CCOC(=O)c1cnc(NC)n2nc(-c3cccc(O)c3)nc12
inhibition [1]: 7.1%

CCOC(=O)c1cnc(NCc2ccc(OC)c(OC)c2)n2nc(-c3ccccc3)nc12
inhibition [1]: 35.7%

CCOC(=O)c1cnc(N)n2nc(-c3cccc(OC)c3)nc12
inhibition [1]: 52%
IC50 [2]: 25000 nM

CCOC(=O)c1cnc(N)n2nc(-c3cccc([N+](=O)[O-])c3)nc12
inhibition [1]: 21.6%

CC(C)(C)OC(=O)NCCNC(=O)c1cnc(N)n2nc(-c3cc(O)cc(O)c3)nc12
inhibition [1]: 84.2%
IC50 [2]: 5320 nM

NCCNC(=O)c1cnc(N)n2nc(-c3cc(O)cc(O)c3)nc12
inhibition [1]: 93.6%
IC50 [2]: 210 nM

COc1cccc(-c2nc3nc(NCc4ccccc4)nc(N)n3n2)c1
inhibition [1]: 18.1%

Cc1cccc(CNc2nc(N)n3nc(-c4cc(O)cc(O)c4)nc3n2)c1
inhibition [1]: 79.7%
IC50 [2]: 530 nM

Nc1nccc(-c2c(-c3ccc(F)cc3)ncn2C2CCN(Cc3ccon3)CC2)n1
IC50 [4]: 17 nM
IC50 [5]: 3.9 nM

COc1cc(O)cc(-c2nc3nc(NC4CCCCC4)nc(N)n3n2)c1
inhibition [1]: 68.6%
IC50 [2]: 3300 nM

CCNC(=O)c1cnc(N)n2nc(-c3cccc(O)c3)nc12
inhibition [1]: 90.4%
IC50 [2]: 320 nM

CCOC(=O)c1cnc(N)n2nc(-c3ccc(O)cc3)nc12
inhibition [1]: 39.3%

Oc1cccc(-c2nc3nc(NCc4ccccc4)nc(NCc4ccccc4)n3n2)c1
inhibition [1]: -8.5%

Nc1ncc(C(=O)O)c2nc(-c3cccc(O)c3)nn12
inhibition [1]: 75.8%
IC50 [2]: 26700 nM

COc1cc(OC)cc(-c2nc3nc(NCc4ccccc4)nc(N)n3n2)c1
inhibition [1]: 4.5%

CCNC(=O)c1cnc(N)n2nc(-c3cc(O)cc(O)c3)nc12
inhibition [1]: 86.1%
IC50 [2]: 990 nM

Nc1nc(NCc2ccccc2)nc2nc(-c3cc(O)cc(O)c3)nn12
IC50 [6]: 300 nM
Activity [7]: 32%
Activity [8]: 3.2%
inhibition [1]: 85.3%
Activity [9]: 20%
IC50 (PBL [10]): > 10 µM
Activity [11]: 1.4%
inhibition [12]: Active
IC50 (PBL [13]): > 10 µM
IC50 (Fibroblast): > 10 µM
Activity [14]: 14%
IC50 [2]: 180 nM
Activity [15]: 14%
Activity [16]: 14%

COc1cc(OC)cc(-c2nc3cc(NCc4ccccc4)nc(N)n3n2)c1
inhibition [1]: 19.4%

CCOC(=O)c1cnc(N)n2nc(-c3ccccc3)nc12
inhibition [1]: 62.2%
IC50 [2]: 8670 nM

CCOC(=O)c1cnc(N)n2nc(-c3ccc(OC)cc3)nc12
inhibition [1]: 50.3%

CCOC(=O)c1cnc(N)n2nc(-c3ccc(O)c(O)c3)nc12
inhibition [1]: 98%
IC50 [2]: 4750 nM

COc1cc(OC)cc(-c2nc3nc(NCc4ccc(F)cc4)nc(N)n3n2)c1
inhibition [1]: 10.5%

CCOC(=O)c1cnc(NCc2ccc(-c3ccccc3)cc2)n2nc(-c3cccc(O)c3)nc12
inhibition [1]: 9%

CCOC(=O)c1cnc(N)n2nc(-c3cc(OC)cc(OC)c3)nc12
inhibition [1]: 18.8%

CCOC(=O)c1cnc(N)n2nc(C3CCCC3)nc12
inhibition [1]: 76.8%
IC50 [2]: 12300 nM

CCOC(=O)c1cnc(N)n2nc(-c3cccc(N)c3)nc12
inhibition [1]: 66.8%
IC50 [2]: 16600 nM

CCOC(=O)c1cnc(NCc2ccccc2)n2nc(-c3cccc(O)c3)nc12
inhibition [1]: 1.2%

CCOC(=O)c1cnc(N)n2nc(-c3ccc(F)cc3)nc12
inhibition [1]: 44.7%

Nc1nc(NCc2ccccc2)cc2nc(-c3cc(O)cc(O)c3)nn12
inhibition [1]: 80.2%
IC50 [2]: 740 nM

CCOC(=O)c1cnc(N)n2nc(-c3cccc(O)c3)nc12
inhibition [1]: 88.9%
IC50 [2]: 2060 nM

CC(C)(C)OC(=O)NCCNC(=O)c1cnc(N)n2nc(-c3cccc(O)c3)nc12
inhibition [1]: 16.8%

CCOC(=O)c1cnc(N)n2nc(-c3cccc(F)c3)nc12
inhibition [1]: 53.7%
IC50 [2]: 15200 nM

Nc1nc(NCc2ccccc2)nc2nc(-c3ccc(O)c(O)c3)nn12
inhibition [1]: 93.8%
IC50 [2]: 910 nM

CCOC(=O)c1cnc(NCc2ccccc2)n2nc(-c3cccc(OC)c3)nc12
inhibition [1]: 10.9%

CCOC(=O)c1cnc(NCc2ccc(OC)c(OC)c2)n2nc(-c3ccc(F)cc3)nc12
inhibition [1]: 11.3%

CCOC(=O)c1cnc(N)n2nc(-c3ccncc3)nc12
inhibition [1]: 59.7%
IC50 [2]: 20200 nM

CCOC(=O)c1cnc(N)n2nc(-c3ccc(OCc4ccccc4)cc3)nc12
inhibition [1]: 39.7%

Reference: ChEMBL document CHEMBL4732260, “Developing novel classes of protein kinase CK1δ inhibitors by fusing [1,2,4]triazole with different bicyclic heteroaromatic systems” (Eur J Med Chem, 2021)
